Measurements: ChEMBL document CHEMBL1145867, “Muraymycins, novel peptidoglycan biosynthesis inhibitors: synthesis and SAR of their analogues” (2003)
Values after ≈ are worked out from the molar mass of the structure shown. Active and inactive are the calls of the source. The calls are words filed in the database; no cut-off is given here.

How the values were obtained:
Enterococcus sp. = assay: In vitro antimicrobial activity against Enterococci; assay type: functional
In short: (§1)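 Broth microdilution per NCCLS guidance. Serial dilutions of each agent in microtiter plates are inoculated with each organism to 10⁵ CFU/mL and incubated 18–22 h at 35 C in ambient air. MIC is the lowest concentration giving complete growth inhibition, judged by the unaided eye.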

Bacteria = assay: In vitro antimicrobial activity against gram-negative organisms (10); assay type: functional; in short: as §1
Staphylococcus sp. = assay: In vitro antimicrobial activity against Staphylococci; assay type: functional, staphyl ococcus species; in short: as §1
[1] = The inhibitory activity of compound against MraY or MurG at 100 ug/mL; No Inhibition
[2] = The inhibitory activity of compound against MraY or MurG at 6.25 ug/mL; No Inhibition
[3] = The inhibitory activity of compound against MraY or MurG at 25 ug/mL; No Inhibition
[4] = The inhibitory activity of compound against MraY or MurG at 12.5 ug/mL; No Inhibition
[5] = The inhibitory activity of compound against MraY or MurG at 50 ug/mL; No Inhibition
[6] = The inhibitory activity of compound against MraY or MurG at 100 ug/mL; Inhibit
[7] = The inhibitory activity of compound against MraY or MurG at 50 ug/mL; Inhibit

Row | Structure (SMILES) | MIC (Enterococcus sp.) | MIC (Bacteria) | MIC (Staphylococcus sp.) | Inhibitory activity [1] | Inhibitory activity [2] | Inhibitory activity [3] | Inhibitory activity [4] | Inhibitory activity [5] | Inhibitory activity [6] | Inhibitory activity [7]
1 | COc1ccc(Cn2c(=O)ccn([C@@H]3OC([C@H](O)[C@H](NCCCNC(=O)[C@@H](CCc4ccccc4)NC(=O)OCc4ccccc4)C(=O)OC(C)(C)C)[C@@H](O[Si](C)(C)C(C)(C)C)[C@H]3O[Si](C)(C)C(C)(C)C)c2=O)cc1 (stereo not given in full) | 128 µg/mL (≈ 119 µM) | > 128 µg/mL | 128 µg/mL (≈ 119 µM) | – | – | – | – | – | – | –
2 | COc1ccc(Cn2c(=O)ccn([C@@H]3OC([C@H](O)[C@H](NCCCNC(=O)[C@H](N)CCC(=O)OC(C)(C)C)C(=O)OC(C)(C)C)[C@@H](O[Si](C)(C)C(C)(C)C)[C@H]3O[Si](C)(C)C(C)(C)C)c2=O)cc1 (stereo not given in full) | > 128 µg/mL | > 128 µg/mL | > 128 µg/mL | inactive | inactive | inactive | inactive | inactive | – | –
3 | COc1ccc(Cn2c(=O)ccn([C@@H]3OC([C@H](O)[C@H](NCCCNC(=O)[C@@H](CC(C)C)NC(=O)[C@H](CCCN=C(N)N)NC(=O)N[C@H](C(=O)O)C(C)C)C(=O)OC(C)(C)C)[C@@H](O[Si](C)(C)C(C)(C)C)[C@H]3O[Si](C)(C)C(C)(C)C)c2=O)cc1 (stereo not given in full) | > 128 µg/mL | > 128 µg/mL | > 128 µg/mL | – | – | – | – | – | – | –
4 | COc1ccc(Cn2c(=O)ccn([C@@H]3OC([C@H](O)[C@H](NCCCNC(=O)[C@H](N)CC(C)C)C(=O)O)[C@@H](O)[C@H]3O)c2=O)cc1 (stereo not given in full) | 128 µg/mL (≈ 211 µM) | > 128 µg/mL | > 128 µg/mL | – | – | – | – | – | – | –
5 | COc1ccc(Cn2c(=O)ccn([C@@H]3OC([C@H](O)[C@H](NCCCNC(=O)[C@H](N)CC(=O)OCc4ccccc4)C(=O)OC(C)(C)C)[C@@H](O[Si](C)(C)C(C)(C)C)[C@H]3O[Si](C)(C)C(C)(C)C)c2=O)cc1 (stereo not given in full) | 4 µg/mL (≈ 4.06 µM) | 128 µg/mL (≈ 130 µM) | 16 µg/mL (≈ 16.3 µM) | – | inactive | inactive | inactive | – | Inhibit | Inhibit
6 | COc1ccc(Cn2c(=O)ccn([C@@H]3OC([C@H](O)[C@H](NCCCNC(=O)[C@@H](CC(C)C)NC(=O)[C@H](CCC/N=C(\N)N[N+](=O)[O-])NC(=O)N[C@H](C(=O)OCc4ccccc4)C(C)C)C(=O)O)[C@@H](O)[C@H]3O)c2=O)cc1 (stereo not given in full) | > 128 µg/mL | > 128 µg/mL | > 128 µg/mL | – | – | – | – | – | – | –
7 | COc1ccc(Cn2c(=O)ccn([C@@H]3OC([C@H](O)[C@H](NCCCNC(=O)[C@@H](C)NC(=O)OCc4ccccc4)C(=O)OC(C)(C)C)[C@@H](O[Si](C)(C)C(C)(C)C)[C@H]3O[Si](C)(C)C(C)(C)C)c2=O)cc1 (stereo not given in full) | 128 µg/mL (≈ 130 µM) | > 128 µg/mL | > 128 µg/mL | – | – | – | – | – | – | –
8 | COc1ccc(Cn2c(=O)ccn([C@@H]3OC([C@H](O)[C@H](NCCCNC(=O)[C@H](N)CCc4ccccc4)C(=O)OC(C)(C)C)[C@@H](O[Si](C)(C)C(C)(C)C)[C@H]3O[Si](C)(C)C(C)(C)C)c2=O)cc1 (stereo not given in full) | > 128 µg/mL | > 128 µg/mL | > 128 µg/mL | inactive | inactive | inactive | inactive | inactive | – | –
9 | COc1ccc(Cn2c(=O)ccn([C@@H]3OC([C@H](O)[C@H](NCCCNC(=O)[C@H](NC(=O)[C@H](CCC/N=C(\N)N[N+](=O)[O-])NC(=O)N[C@H](C(=O)OCc4ccccc4)C(C)C)C(O)C(C)C)C(=O)OC(C)(C)C)[C@@H](O[Si](C)(C)C(C)(C)C)[C@H]3O[Si](C)(C)C(C)(C)C)c2=O)cc1 (stereo not given in full) | > 128 µg/mL | > 128 µg/mL | > 128 µg/mL | – | – | – | – | – | – | –
10 | COc1ccc(Cn2c(=O)ccn([C@@H]3OC([C@H](O)[C@H](NCCCNC(=O)[C@@H](CC(=O)OCc4ccccc4)NC(=O)OCc4ccccc4)C(=O)OC(C)(C)C)[C@@H](O[Si](C)(C)C(C)(C)C)[C@H]3O[Si](C)(C)C(C)(C)C)c2=O)cc1 (stereo not given in full) | 4 µg/mL (≈ 3.58 µM) | > 128 µg/mL | > 128 µg/mL | – | – | – | – | – | – | –
